{"data": "Assay results collected from several papers", "organism": "Staphylococcus aureus", "read-out": "microbial growth"}
{"SMILES": "CC(C)Oc1c(NC(=O)c2ccc(NC(=O)[C@H](CC(N)=O)NC(=O)c3ccc(NC(=O)C(C)Oc4ccccc4)cc3)cc2)ccc(C(=O)Nc2ccc(C(=O)O)cc2)c1O (stereo partly shown)", "system": "ATCC29213", "MIC": "> 64 µg/mL"}
{"SMILES": "Cc1cccc(-c2[nH]c(C(C)(C)C)nc2-c2ccc3nccnc3c2)n1", "system": "NCTC8325", "MIC": "> 30 µM"}
{"SMILES": "O=C(O)CN1C(=O)/C(=C/c2ccc(-c3ccc(N(c4ccccc4)c4ccccc4)cc3)cc2)SC1=S", "test": "broth dilution", "system": "ATCC43300", "MIC": "3.9 µg/mL"}
{"SMILES": "C=CCn1c(-c2ccc(OC)c(OC)c2)nc2ccccc21", "test": "broth dilution", "system": "ATCC29213 MSSA", "MIC": "128 µg/mL"}
{"SMILES": "COc1c(C)c(OS(=O)(=O)c2ccc3ccccc3c2)c(C)c(OS(=O)(=O)c2ccc3ccccc3c2)c1C(=O)/C=C/c1ccccc1", "test": "broth dilution", "system": "ATCC25923", "MIC": "5000 µg/mL"}
{"SMILES": "Cc1ccc2nc(-c3ccc(Cl)cc3)n(Cc3ccccc3Cl)c2c1", "test": "broth dilution", "system": "ATCC29213 MSSA", "MIC": "64 µg/mL"}
{"SMILES": "O=C(CCCCCCCCCC[P+](c1ccccc1)(c1ccccc1)c1ccccc1)Nc1ccc(O)c(O)c1.[Br-]", "test": "broth dilution", "system": "ATCC43300 MRSA", "conditions": "18 h", "MIC": "16 µg/mL"}
{"SMILES": "C[S+]([O-])c1ccc(-c2nc(-c3ccc(F)cc3)c(-c3ccncc3)[nH]2)cc1 (stereo not shown)", "system": "NCTC8325", "MIC": "> 30 µM"}
{"SMILES": "O=C1NC(=S)S/C1=C\\c1ccc(-c2ccc(N(c3ccccc3)c3ccccc3)cc2)c2ccccc12", "test": "broth dilution", "system": "ATCC25923", "MIC": "500 µg/mL"}
{"SMILES": "OC(Cn1cncn1)(Cn1cncn1)c1ccc(F)cc1F", "test": "broth dilution", "system": "MB2865", "MIC": "> 128 µg/mL"}
{"SMILES": "O=C(O)CN1C(=O)/C(=C/c2ccc(-c3ccc(N(c4ccccc4)c4ccccc4)cc3)c3ccccc23)NC1=S", "test": "broth dilution", "system": "ATCC6538", "MIC": "> 1000 µg/mL"}
{"SMILES": "Cc1ccc2nc(-c3ccc([N+](=O)[O-])cc3)[nH]c2c1", "test": "broth dilution", "system": "ATCC29213 MSSA", "MIC": "128 µg/mL"}
{"SMILES": "O=C(Nc1ccc(Cl)c(C(F)(F)F)c1)N1CCc2ccccc2C1", "system": "NCTC8325", "conditions": "24 h", "MIC": "30 µM"}
{"SMILES": "CS(=O)(=O)c1cccc(-c2nnc(NC(=O)c3ccc(-c4ccccc4)cc3)o2)c1", "MIC": "> 128 µg/mL"}
{"SMILES": "O=[N+]([O-])c1cccc(-c2nc3ccccc3[nH]2)c1", "test": "broth dilution", "system": "ATCC29213 MSSA", "MIC": "64 µg/mL"}
{"SMILES": "C=CC1(C)CC(OC(=O)CSCCCCCN(C)C)C2(C)C(C)CCC3(CCC(=O)C32)C(C)C1O (stereo not shown)", "MIC": "0.5 µg/mL"}
{"SMILES": "O=C(O)c1cn(C2CC2)c2cc(N3CCNCC3)c(F)cc2c1=O", "test": "broth dilution", "system": "ATCC6538", "MIC": "0.24 µg/mL"}
{"SMILES": "C/N=C(/NC)c1ccc(NC(=O)/C=C/c2ccc(/C=C/C(=O)Nc3ccc(/C(=N\\C)NC)cc3)cc2)cc1", "MIC": "2 µg/mL"}
{"SMILES": "Cn1cc(C2=C(c3ccc(Cl)cc3Cl)C(=O)NC2=O)c2ccccc21", "system": "NCTC8325", "MIC": "> 30 µM"}
{"SMILES": "Cc1ccc2nc(-c3ccccc3O)[nH]c2c1", "test": "broth dilution", "system": "ATCC29213 MSSA", "MIC": "128 µg/mL"}
{"SMILES": "CC(C)Oc1c(NC(=O)c2ccc(NC(=O)[C@H](CC(N)=O)NC(=O)c3ccc(NC(=O)c4ccc(C#N)cn4)cc3)cc2)ccc(C(=O)Nc2ccc(C(=O)O)cc2)c1O", "system": "ATCC29213", "MIC": "≤ 0.03 µg/mL"}
{"SMILES": "CN[C@H](CC(C)C)C(=O)N[C@H]1C(=O)N[C@@H](CC(N)=O)C(=O)N[C@H]2C(=O)N[C@H]3C(=O)N[C@H](C(=O)N[C@H](C(=O)O)c4cc(O)cc(O)c4-c4cc3ccc4O)[C@H](O)c3ccc(c(Cl)c3)Oc3cc2cc(c3O[C@@H]2O[C@H](CO)[C@@H](O)[C@H](O)[C@H]2O[C@H]2C[C@](C)(N)[C@H](O)[C@H](C)O2)Oc2ccc(cc2Cl)[C@H]1O", "test": "broth dilution", "system": "16162", "MIC": "0.5 µg/mL"}
{"SMILES": "Cc1cc(Nc2ncnc3ccc(NC4=NC(C)(C)CO4)cc23)ccc1Oc1ccn2ncnc2c1", "system": "NCTC8325", "MIC": "> 30 µM"}
{"SMILES": "CC(C)Oc1c(NC(=O)c2ccc(NC(=O)[C@H](CC(N)=O)NC(=O)c3ccc(NC(=O)c4cccc([N+](=O)[O-])c4)cc3)cc2)ccc(C(=O)Nc2ccc(C(=O)O)cc2)c1O", "system": "ATCC29213", "MIC": "> 64 µg/mL"}
{"SMILES": "O=C1NC(=S)N/C1=C\\c1ccc(-c2ccc(N(c3ccccc3)c3ccccc3)cc2)cc1", "test": "broth dilution", "system": "ATCC6538", "MIC": "> 1000 µg/mL"}
{"SMILES": "Clc1ccccc1NCc1ccc(Oc2ccccn2)cc1", "MIC": "1.6 µg/mL"}
{"SMILES": "CCN(CC)CCNC(=O)c1c(C)[nH]c(/C=C2\\C(=O)Nc3ccc(F)cc32)c1C", "system": "NCTC8325", "MIC": "> 30 µM"}
{"SMILES": "CO[C@H]1/C=C/O[C@@]2(C)Oc3c(C)c(O)c4c(O)c(c(/C=N/N5CCN(C)CC5)c(O)c4c3C2=O)NC(=O)/C(C)=C\\C=C\\[C@H](C)[C@H](O)[C@@H](C)[C@@H](O)[C@@H](C)[C@H](OC(C)=O)[C@@H]1C", "test": "broth dilution", "system": "ATCCBAA44", "MIC": "2 µg/mL"}
{"SMILES": "C/C=C(\\C)c1cc(OC(=O)c2c(C)c(Cl)c(O)c(Cl)c2O)c(C)c(O)c1C(=O)O", "test": "broth dilution", "system": "6917", "MIC": "> 64 µg/mL"}
{"SMILES": "C[C@H]1c2cccc(O)c2C(=O)C2=C(O)[C@]3(O)C(=O)C(C(N)=O)=C(O)[C@@H](N(C)C)[C@@H]3[C@@H](O)[C@@H]21", "conditions": "clinical isolate", "MIC": "6.25 µg/mL"}
{"SMILES": "CO[C@H]1[C@H](O[C@H]([C@H]2O[C@@H](n3ccc(=O)[nH]c3=O)[C@H](O)[C@@H]2O)[C@H](NCCCNC(=O)[C@@H](NC(=O)[C@@H](NC(=O)N[C@H](C(=O)O)C(C)C)[C@@H]2CCNC(=N)N2)[C@@H](O)C(C)C)C(=O)O)O[C@H](CN)[C@H]1O", "system": "NEWMAN", "MIC": "> 32 µg/mL"}
{"SMILES": "COc1cccc(OC)c1C(=O)N[C@@H]1C(=O)N2[C@@H]1SC(C)(C)[C@@H]2C(=O)O", "system": "129", "conditions": "clinical isolate", "MIC": "37.5 µM"}
{"SMILES": "COc1c(C)c(OC(C)=O)c(C)c(OC(C)=O)c1C(=O)/C=C/c1ccccc1", "test": "broth dilution", "system": "ATCC25923", "MIC": "5000 µg/mL"}
{"SMILES": "COc1ccc(-c2nc3ccccc3[nH]2)cc1O", "test": "broth dilution", "system": "ATCC29213 MSSA", "MIC": "128 µg/mL"}
{"SMILES": "CC[C@H](CO)Nc1nc(NCc2ccccc2)c2ncn(C(C)C)c2n1", "system": "NCTC8325", "MIC": "> 30 µM"}
{"SMILES": "C/C=C(\\C)c1cc(OC(=O)c2c(O)c(C)c(O)c(Cl)c2/C(C)=C/C)c(C)c(O)c1C(=O)O", "test": "broth dilution", "system": "ATCC29213", "MIC": "64 µg/mL"}
{"SMILES": "Cc1ccc(C)n1-c1ccc(-c2nnc(-c3ccccc3Cl)[nH]2)cc1", "test": "broth dilution", "system": "ATCC11632", "conditions": "18 h", "MIC": "2 µg/mL"}
{"SMILES": "C/C=C(\\C)c1cc(O)c(C)c(OC(=O)c2c(C)c(Cl)c(O)c(Cl)c2O)c1", "test": "broth dilution", "system": "16162", "MIC": "2 µg/mL"}
{"SMILES": "C/C(=C\\c1ccc(C#N)cc1)C(=O)Nc1ccc(C(=O)N[C@@H](CC(N)=O)C(=O)Nc2ccc(C(=O)Nc3ccc(C(=O)Nc4ccc(C(=O)O)cc4)c(O)c3OCC(C)C)cc2)cc1", "system": "ATCC29213", "MIC": "0.06 µg/mL"}
{"SMILES": "CCCCCCC#Cc1cncc(-c2nnc(SCc3ccc(Cl)cc3)n2C2CC2)c1", "system": "MRSA", "conditions": "drug-resistant strain", "MIC": "≥ 20 µg/mL"}
{"SMILES": "C/C(=C\\c1ccc(O)cc1)C(=O)Nc1ccc(C(=O)N[C@@H](CC(N)=O)C(=O)Nc2ccc(C(=O)Nc3ccc(C(=O)Nc4ccc(C(=O)O)cc4)c(O)c3OC(C)C)cc2)cc1", "system": "ATCC29213", "MIC": "0.25 µg/mL"}
{"SMILES": "CC1(C)S[C@@H]2[C@H](NC(=O)COc3ccccc3)C(=O)N2[C@H]1C(=O)O", "system": "MRSA", "conditions": "18 h", "MIC": "> 128 µg/mL"}
{"SMILES": "CNC(=O)c1ccc(NC(=O)Nc2ccc(Cl)c(C(F)(F)F)c2)cc1", "system": "NCTC8325", "conditions": "24 h", "MIC": "30 µM"}
{"SMILES": "CC1(C)S[C@@H]2[C@H](NC(=O)[C@H](N)c3ccccc3)C(=O)N2[C@H]1C(=O)O", "test": "broth dilution", "system": "ATCC25923", "conditions": "16 h", "MIC": "0.15 µg/mL"}
{"SMILES": "Cc1ccc2nc(-c3ccc([N+](=O)[O-])cc3)n(Cc3ccccc3)c2c1", "test": "broth dilution", "system": "ATCC29213 MSSA", "MIC": "8 µg/mL"}
{"SMILES": "CC1=NN(CNc2ccc(Cl)cc2)C(=O)C1=NNn1c(-c2ccccc2)nc2ccccc2c1=O", "test": "broth dilution", "conditions": "24 h", "MIC": "51.5 µM"}
{"SMILES": "CC1(C)S[C@@H]2[C@H](NC(=O)[C@H](N)c3ccccc3)C(=O)N2[C@H]1C(=O)O", "test": "broth dilution", "system": "CCARM3090", "MIC": "16 µg/mL"}
{"SMILES": "CC1=NN(CNC(=O)c2ccccn2)C(=O)C1=NNn1c(-c2ccccc2)nc2ccccc2c1=O", "test": "broth dilution", "conditions": "24 h", "MIC": "52 µM"}
{"SMILES": "CCn1cc(C(=O)O)c(=O)c2cc(F)c(N3CCNCC3)cc21", "system": "MRSA", "MIC": "250 µg/mL"}
{"SMILES": "O=C(COC(=O)c1n[nH]c2ccccc12)Nc1ccc(N2CCCCC2)cc1", "MIC": "> 128 µg/mL"}
{"SMILES": "CC(C)COc1c(NC(=O)c2ccc(NC(=O)[C@H](CC(N)=O)NC(=O)c3ccc(NC(=O)c4ccc(C#N)cc4)cc3)cc2)ccc(C(=O)Nc2ccc(C(=O)O)cc2)c1O", "system": "ATCC29213", "MIC": "0.25 µg/mL"}
{"SMILES": "CN(C)[C@@H]1C(O)=C(C(N)=O)C(=O)[C@@]2(O)C(O)=C3C(=O)c4c(O)cccc4[C@@](C)(O)[C@H]3C[C@@H]12", "system": "147", "conditions": "clinical isolate", "MIC": "≤ 0.1 µM"}
{"SMILES": "Cc1ccc2nc(-c3ccc([N+](=O)[O-])cc3)n(Cc3ccc(Cl)cc3)c2c1", "test": "broth dilution", "system": "ATCC29213 MSSA", "MIC": "8 µg/mL"}
{"SMILES": "C[n+]1c(/C=C/c2ccc(O)cc2)cc(/C=C2\\Sc3ccccc3N2CCCN2CCOCC2)c2ccccc21.[I-]", "test": "broth dilution", "system": "ATCCBAA44", "MIC": "8 µg/mL"}
{"SMILES": "C/C=C(\\C)c1cc(O)c(C)c(OC(=O)c2c(C)cc(O)c(Cl)c2O)c1", "test": "broth dilution", "system": "745524", "MIC": "8 µg/mL"}
{"SMILES": "Cc1ccccc1NCc1ccc(Oc2ccccn2)cc1", "MIC": "1.6 µg/mL"}
{"SMILES": "CC(C)Oc1c(NC(=O)c2ccc(NC(=O)[C@H](CC(N)=O)NC(=O)c3ccc(NC(=O)c4cc(C#N)cn4C)cc3)cc2)ccc(C(=O)Nc2ccc(C(=O)O)cc2)c1O", "system": "ATCC29213", "MIC": "64 µg/mL"}
{"SMILES": "Cc1ccc(C)n1-c1ccc(-c2nnc(-c3ccccc3[N+](=O)[O-])[nH]2)cc1", "test": "broth dilution", "system": "ATCC11632", "conditions": "18 h", "MIC": "8 µg/mL"}
